Experimental data: ChEMBL document CHEMBL3632506, “Esters of some non-steroidal anti-inflammatory drugs with cinnamyl alcohol are potent lipoxygenase inhibitors with enhanced anti-inflammatory activity” (Bioorg Med Chem Lett, 2015)
Calls of active or inactive are those of the source. The calls are words filed in the database; no cut-off is given here.

Key:
[1] = test system: Liver; test: Antioxidant activity in rat hepatic microsomal membrane assessed as inhibition of ferrous ascorbate-induced lipid peroxidation after 45 mins by spectrophotometric analysis; type: functional, cell membranes
[2] = Antioxidant activity assessed as DPPH radical scavenging activity at 0.2 mM after 30 mins; type: physicochemical; settings: 0.5 h, 200 µM
[3] = test system: Glycine max; test: Competitive inhibition of soybean lipoxygenase 1 mM of sodium linoleate assessed as reduction of 13-hydroperoxylinoleic acid formation up to 7 mins
Procedure, shortened: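 Soybean lipoxygenase run with linoleic acid at 1 mM, above the saturating substrate concentration, under the same conditions as the standard inhibition assay, to test for competitive inhibition.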

[4] = test system: Rattus norvegicus; test: Antiinflammatory activity in rat assessed as reduction of carrageenan-induced paw oedema at 0.15 mmol/kg, ip administered 5 mins before carrageenan challenge measured after 3.5 hrs; type: functional
Procedure, shortened: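 Rat carrageenan-induced paw oedema; compounds given ip at 0.15 mmol/kg body weight. Result expressed as percent inhibition of oedema relative to controls; mean of 6–8 animals; significance by Student's t test.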

[5] = test system: Rattus norvegicus; test: Antiinflammatory activity in rat assessed as reduction of carrageenan-induced paw oedema at 0.30 mmol/kg, ip administered 5 mins before carrageenan challenge measured after 3.5 hrs; type: functional
[6] = Inhibition of soybean lipoxygenase assessed as reduction in conversion of sodium linoleate to 13-hydroperoxylinoleic acid up to 7 mins; design: species or system Glycine max
[7] = test system: Rattus norvegicus; test: Antidyslipidemic activity in rat Triton-WR1339-induced hyperlipidemic model assessed as reduction of plasma triglyceride level at 0.15 mmol/kg, ip after 24 hrs; type: functional; design: scale not given: the % may be the effect or the level left
Procedure, shortened: (§1)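 Hyperlipidemia induced in rats by tyloxapol 200 mg/kg ip; compounds given ip at 150 μmol/kg. Serum total cholesterol, triglycerides and LDL-cholesterol compared with hyperlipidemic controls. Groups of six to eight rats; significance by Student's t test.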

[8] = test system: Rattus norvegicus; test: Antidyslipidemic activity in rat Triton-WR1339-induced hyperlipidemic model assessed as reduction of plasma low density lipoprotein cholesterol level at 0.15 mmol/kg, ip after 24 hrs; type: functional; design: scale not given: the % may be the effect or the level left; procedure, shortened: as §1
[9] = test system: Rattus norvegicus; test: Antidyslipidemic activity in rat Triton-WR1339-induced hyperlipidemic model assessed as reduction of plasma total cholesterol level at 0.15 mmol/kg, ip after 24 hrs; type: functional; design: scale not given: the % may be the effect or the level left; procedure, shortened: as §1

SMILES | inhibition [1] | Activity [2] | inhibition [3] | inhibition in vivo at 150 µmol/kg [4] | inhibition in vivo at 300 µmol/kg [5] | IC50 [6] | Activity [7] | Activity [8] | Activity [9]
O=C(CCCCC1CCSS1)OC/C=C/c1ccccc1 (stereo unspecified) | inactive | Not Active | inactive | 48% | 57% | 11.3 µM |  |  | 
Cc1cccc(Nc2ccccc2C(=O)O)c1C [MEFENAMIC ACID] |  |  |  | 44% |  |  |  |  | 
Cc1c(Cl)cccc1Nc1ccccc1C(=O)O [TOLFENAMIC ACID] |  |  |  | 24% |  |  |  |  | 
CC(C)Cc1ccc(C(C)C(=O)OC/C=C/c2ccccc2)cc1 (stereo unspecified) | inactive | Not Active | inactive | 46% | 68% | 6.7 µM | 77.5% | 75% | 53.3%
CC(C)Cc1ccc(C(C)C(=O)O)cc1 (stereo unspecified) [IBUPROFEN] |  |  |  | 36% |  |  |  |  | 
OC/C=C/c1ccccc1 [CINNAMIC ALCOHOL] |  |  |  | 13% |  | 250 µM |  |  | 
O=C(Cc1c[nH]c2ccccc12)OC/C=C/c1ccccc1 | inactive | Not Active | inactive | 33% |  | 116 µM |  |  | 
COc1ccc2c(c1)c(CC(=O)O)c(C)n2C(=O)c1ccc(Cl)cc1 [INDOMETHACIN] |  |  |  | 42% |  |  |  |  | 
COc1ccc2cc([C@H](C)C(=O)O)ccc2c1 [NAPROXEN] |  |  |  | 11% |  |  |  |  | 
CC(Cc1ccc(O)c(O)c1)C(C)Cc1ccc(O)c(O)c1 (stereo unspecified) [NORDIHYDROGUAIARETIC ACID] |  |  |  |  |  | 1.3 µM |  |  | 
O=C(Cc1ccccc1Nc1c(Cl)cccc1Cl)OC/C=C/c1ccccc1 | inactive | Not Active | inactive | 53% |  | 78 µM | 71.6% | 76.8% | 78.4%
COc1ccc2cc([C@H](C)C(=O)OC/C=C/c3ccccc3)ccc2c1 | inactive | Not Active | inactive | 60% |  | 40.5 µM |  |  | 
O=C(OC/C=C/c1ccccc1)c1ccccc1Nc1cccc(C(F)(F)F)c1 | inactive | Not Active | inactive | 48% |  | 9 µM | 50.1% | 65.1% | 48.4%
O=C(O)c1ccccc1Nc1cccc(C(F)(F)F)c1 [FLUFENAMIC ACID] |  |  |  | 19% |  |  |  |  | 
COc1ccc2c(c1)c(CC(=O)OC/C=C/c1ccccc1)c(C)n2C(=O)c1ccc(Cl)cc1 | inactive | Not Active | inactive | 56% |  | 9 µM |  |  | 
O=C(O)Cc1ccccc1Nc1c(Cl)cccc1Cl [DICLOFENAC] |  |  |  | 37% |  |  |  |  | 
Cc1cccc(Nc2ccccc2C(=O)OC/C=C/c2ccccc2)c1C | inactive | Not Active | inactive | 62% |  | 38 µM |  |  | 
CC(C(=O)OC/C=C/c1ccccc1)c1cccc(C(=O)c2ccccc2)c1 (stereo unspecified) | inactive | Not Active | inactive | 55% |  | 22.5 µM |  |  | 
Cc1c(Cl)cccc1Nc1ccccc1C(=O)OC/C=C/c1ccccc1 | inactive | Not Active | inactive | 42% |  | 9.6 µM |  |  | 
